The record followed here is PubChem BioAssay.

Values without a mark were called inactive. Results filed as inconclusive are left out. The source made the active and inactive calls.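 How the source made its calls, unless noted: active means viability increase at or above a cutoff of the median across tested compounds plus 3 SD (cut at about 8.5% in these data, passing the limit was not always enough); inconclusive means some gains above the cutoff, reason not given; inactive means the rest.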

The nature of assay [1]: OD615 S. cerevisiae growth inhibition, permissive medium, pilot counter-assay, permissive growth control for S. cerevisiae lifespan shortening project (AID 705;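 active means growth inhibition above 25% in both replicates, a cutoff set 3 SD above the mean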). The conditions noted are these: OD615, 24 h, at 10 µM, stronger effect = higher value. A digest of the protocol: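 Material: engineered DeaD yeast; compound dosing: one dose 10 µM, DMSO 0.25% final; measure: yeast growth inhibition indicated by reduced 24 h OD615; detection: OD615 turbidity read; incubation: cells pre-grown 4 h, then 24 h compound exposure, 30 °C humidified; medium: permissive synthetic complete medium with raffinose and galactose carbon sources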

Assay [2] can be described thus: Restrictive medium S. cerevisiae growth inhibition, OD615, pilot screen of yeast lifespan reduction project, restrictive growth control (AID 706;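 active means growth inhibition above a set limit, 3 SD over mean compound inhibition, in both replicates, cut at about 43% in these data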;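 further: modified DeaD lifespan yeast strain shifted to restrictive glucose medium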). The note with it: OD615, 48 h, at 10 µM, stronger effect = higher value. An outline of the steps:
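material = engineered S. cerevisiae DeaD strain | medium = glucose-based CSMM-D restrictive medium | times = 4 h pre-incubation, 48 h exposure at 30 °C | technique = OD615 absorbance reading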

A short description of assay [3]: viability gain of MRP-1-high H69AR cells under doxorubicin, pilot screen, MRP-1 activator project, CellTiter-Glo, duplicate (AID 807).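 Further: compound pretreatment 18-22 h then 72 h combined with doxorubicin; 0% = doxorubicin alone and 100% = vehicle without doxorubicin.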 The note with it: H69AR viability with doxorubicin, CellTiter-Glo luminescence; at 10 µM; stronger effect = higher value. Background: Cellular ATP, detected with luciferase, serves as a proxy for viable cell number.
The nature of assay [4]: growth suppression of beta-catenin knockout HCT116, pilot screen, human colon tumor cells (AID 823;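 active means cell viability at or below a set limit in both duplicate runs, the limit being the all-compound median minus 4 SD, cut at about 23% in these data, passing the limit was not always enough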;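 further: 0% = wells killed by 20 µM Hyamine and 100% = untreated DMSO cell wells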). The conditions noted are these: CellTiter-Glo, 60 h, at 10 µM, stronger effect = lower value.
Assay [5] in a line: growth suppression of PTEN-deleted HCT116, pilot screen, cell-based, HCT116 clonal line, CellTiter-Glo (AID 824;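 active means viability at or below 27.92% in each of two runs, the all-compound median minus 4 SD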;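 further: 0% = 20 µM Hyamine control and 100% = vehicle cell control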). The note with it: 60 h, at 10 µM, stronger effect = lower value.
A short description of assay [6]: inhibitors of the yeast RAM network, pilot screen, dse1pr::URA3 reporter, 5-FOA selection (AID 869;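 active means inhibition over a set limit, the all-compound mean plus 3 SD, in both replicate runs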;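 further: 0% = DMSO wells with no growth and 100% = 10 µM 1-NA-PP1 with full growth; RAM network block rescues cells from 5-FOA so hits raise OD615 growth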). The note with it: S. cerevisiae dse1pr::URA3 5-FOA growth, OD615, 2 d; at 10 µM; stronger effect = higher value; strain carries analog-sensitive mutant Cbk1 kinase.
Assay [7] is described as follows: RAM signaling pathway blockade in yeast – S. cerevisiae, Pdr1DBD-CYC8 efflux-inhibited sensitized strain, primary screen (AID 1298;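 active means RAM network inhibition above 8.4% in each of two replicates, 3 SD over the compound average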;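 further: 0% = DMSO untreated cells without growth and 100% = 10 µM 1-NA-PP1 full growth; higher means more yeast growth rescued from 5-FOA killing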). The note with it: S. cerevisiae cbk1-as DSE1-URA3 strain, 5-FOA growth OD615, 2 d; at 50 µM; stronger effect = higher value.

Regarding `Cc1nc(=O)c(-c2ccccc2)c(C)n1CC1CCCO1` (configuration not stated), the growth inhibition in assay [1] is -7.12%; in assay [2], -9.15%. In addition, the viability increase in assay [3] was -2.44%. Besides, the viability (as a rule, a read-out of living cells in per cent, often relative to untreated cells) in assay [4] is 99.8%; in assay [5], 96.4%. Moreover, in assay [6], the inhibition (usually the change of the read-out against control, counted positive when it falls) was 1.38%. For the same molecule, the RAM network inhibition in assay [7] is 0.16%.

With `Cc1n[nH]c(C)c1S(=O)(=O)N(CC(=O)N1CCc2ccccc21)c1ccc(C(C)C)cc1`, the growth inhibition is -9.99% in assay [1] and 9.17% in assay [2]. For the same molecule, the viability increase in assay [3] was -7.59%. The viability in assay [4] was 89.6%; in assay [5], 83.3%. In addition, the inhibition in assay [6] is 1.94%. Further, the RAM network inhibition in assay [7] was 8.57%.

In the case of `COc1ccc(CCn2c(N)c(S(=O)(=O)c3cccs3)c3nc4ccccc4nc32)cc1OC`, the growth inhibition in assay [1] was -4.55%; in assay [2] it was -27.6%. Also, in assay [3], the viability increase was -2.53%. Further, the results for the viability in assay [4] and in assay [5] were 91.6% and 85.1%, respectively. Moreover, in assay [7], the RAM network inhibition was 8.59%.

On to `COc1cccc2cc(C(=O)N3CCC(C)CC3)c(=O)oc12`, for which the results for the growth inhibition in assay [1] and in assay [2] were -2.37% and -3.85%, respectively. Also, in assay [3], the viability increase was -0.12%. The viability in assay [4] was 96.8%; in assay [5], 90.5%. Further, in assay [6], the inhibition is 1.17%. Moreover, the RAM network inhibition in assay [7] was 4.51%.

As to `Cn1c(=O)c2c(nc(CN3CCN(Cc4ccccc4)CC3)n2Cc2ccc(Cl)cc2)n(C)c1=O`, the growth inhibition was -2.47% in assay [1] and -13.5% in assay [2]. The viability increase in assay [3] is -6.52%. Also, the figures for the viability in assay [4] and in assay [5] were 8.81% (active) and 10.3% (active), respectively. Further, in assay [6], the inhibition was 1.27%. The RAM network inhibition in assay [7] was 2.33%.

For `CN1C(=O)CSc2ccc(C(=O)O)cc21`, the growth inhibition in assay [1] is 0.925%; in assay [2] it was -1.22%. In addition, in assay [3], the viability increase is -0.35%. Moreover, the viability in assay [4] and in assay [5] was 100% throughout. Besides, the RAM network inhibition in assay [7] is -0.62%.

For the molecule `COc1ccc(S(=O)(=O)Cc2ccc(C(=O)NC3CC3)o2)cc1`, the figures for the growth inhibition in assay [1] and in assay [2] were 1.37% and -4.7%, respectively. In assay [3], the viability increase was -3.02%. For the same molecule, the viability was 75.5% in assay [4] and 87.9% in assay [5]. Further, the inhibition in assay [6] was 0.85%. Also, the RAM network inhibition in assay [7] is 2.57%.

As to `O=C(c1ccccc1)n1nc(-c2ccccc2)nc1NCc1ccco1`, the growth inhibition was -15.5% in assay [1] and -17% in assay [2]. In addition, the viability increase in assay [3] is 0.43%. The viability was 96.7% in assay [4] and 98.1% in assay [5]. Further, the inhibition in assay [6] is 2.25%. In addition, the RAM network inhibition in assay [7] is 6.58%.

As to `O=C(Cn1c(=O)oc2cc(S(=O)(=O)N3CCCCCC3)ccc21)NC1CCCCC1`, the growth inhibition in assay [1] is -4.92%; in assay [2], -8.79%. Moreover, in assay [3], the viability increase was -4.28%. In addition, the viability in assay [4] was 101%; in assay [5], 93.8%. For the same molecule, in assay [7], the RAM network inhibition is 3.25%.

`Cc1cc2cc(CNC(=O)c3ccc(S(=O)(=O)N4CCOCC4)cc3)ccc2[nH]1`: the growth inhibition was -5.21% in assay [1] and -10.8% in assay [2]. Further, the viability increase in assay [3] was 0.86%. Moreover, the viability in assay [4] was 99.5%; in assay [5], 96.2%. The RAM network inhibition in assay [7] was 5.69%.

Regarding `Cc1ccc2oc(=O)c3cnn(CC(=O)Nc4ccccc4N4CCN(C)CC4)c3c2c1`, the growth inhibition in assay [1] is 0.52%; in assay [2], -25.3%. Moreover, the viability increase in assay [3] is -6.16%. Also, the viability in assay [4] is 8.9% (active); in assay [5], 6.03% (active). Also, the inhibition in assay [6] is -0.415%. Also, in assay [7], the RAM network inhibition was -0.65%.

As to `COc1cc(OC)c(NC2c3ccccc3C(=O)N2c2cc(C)ccn2)cc1Cl` (configuration not stated), the values for the growth inhibition in assay [1] and in assay [2] were -11.7% and -3.74%, respectively. Further, the viability increase in assay [3] is 0.48%. For the same molecule, the viability in assay [4] is 92.9%; in assay [5], 84.2%. For the same molecule, in assay [6], the inhibition was 0%. Besides, in assay [7], the RAM network inhibition was 6.68%.

`Cc1cc(C)nc(SCc2ccccc2C#N)n1`: the growth inhibition in assay [1] is -9.81%; in assay [2], -6.26%. The viability increase in assay [3] is -0.49%. Also, the viability in assay [4] is 98.8%; in assay [5] it was 98%. For the same molecule, the inhibition in assay [6] was 0.705%. Moreover, the RAM network inhibition in assay [7] was 9.71%.

Take `COc1ccc(OC)c(C2C(C(N)=O)=C(C)Nc3nc(CCCO)nn32)c1` (configuration not stated): the growth inhibition in assay [1] was -12.9%; in assay [2], -20.6%. For the same molecule, the viability increase in assay [3] was 0.09%. Moreover, the viability is 97.3% in assay [4] and 95.6% in assay [5]. Also, the inhibition in assay [6] was 1.61%. Also, the RAM network inhibition in assay [7] is 5.21%.

Regarding `CCOC(=O)CC1C(=O)NCCN1C(=O)c1cc2c(=O)n3cccc(C)c3nc2s1` (configuration not stated), the growth inhibition in assay [1] was -11%; in assay [2], -11.3%. In addition, in assay [3], the viability increase is -3.53%. Further, the viability in assay [4] was 98%; in assay [5], 98.8%. Also, the inhibition in assay [6] was -0.035%. The RAM network inhibition in assay [7] was -1.37%.

Turning to `COC(=O)CCC(=O)Nc1ccc(Br)cc1`, the growth inhibition is 8.2% in assay [1] and 0.895% in assay [2]. In addition, the viability increase in assay [3] was -1.52%. Besides, the viability in assay [4] is 101%; in assay [5], 95.4%. For the same molecule, the inhibition in assay [6] was 1.16%. The RAM network inhibition in assay [7] was 6.37%.

Regarding `CCOc1ccc(CCNc2cc(C)nc3ncnn23)cc1OCC`, the results for the growth inhibition in assay [1] and in assay [2] were -1.77% and 4.5%, respectively. Besides, the viability increase in assay [3] was -2.06%. The viability in assay [4] is 90.3%; in assay [5] it was 94.1%. Also, the inhibition in assay [6] is 1.71%. Further, in assay [7], the RAM network inhibition is 1.15%.

As for `CCOC(=O)c1sc2nc(NC(=O)c3cccs3)sc2c1C`, the values for the growth inhibition in assay [1] and in assay [2] were 5.51% and -2.37%, respectively. In addition, the viability increase in assay [3] is -1.92%. Besides, the results for the viability in assay [4] and in assay [5] were 92.5% and 87.4%, respectively. Besides, the inhibition in assay [6] is -0.28%. For the same molecule, in assay [7], the RAM network inhibition is -0.16%.
